Test results taken from ChEMBL document CHEMBL4229460, “Design and biological evaluation of novel hybrids of 1, 5-diarylpyrazole and Chrysin for selective COX-2 inhibition” (Bioorg Med Chem, 2018).

Legend:
HeLa [1] = experiment: Disruption of mitochondrial membrane potential in human HeLa cells assessed as intact mitochondrial membrane at 10 uM after 12 hrs by JC1 staining based flow cytometry (reference value: 99.2%); assay type: functional
HeLa [2] = experiment: Disruption of mitochondrial membrane potential in human HeLa cells assessed as collapse of the mitochondrial membrane potential at 10 uM after 12 hrs by JC1 staining based flow cytometry (reference value: 0.768%); assay type: functional
Homo sapiens = species on record: Homo sapiens; experiment: Selectivity index, ratio of IC50 for COX1 (unknown origin) to ratio of IC50 for COX2 (unknown origin)
In short: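 Enzyme ELISA kit: COX-1 or COX-2 preincubated with compound at 0, 1, 10 or 100 μM for 10 min at 37 °C in 0.1 M Tris-HCl pH 8.0, 5 mM EDTA, 2 mM phenol, 1 μM heme. Started with 100 μM arachidonic acid for 2 min at 37 °C, stopped with 1 M HCl. PGH₂ reduced by stannous chloride; PGF2α read by enzyme immunoassay at 450 nm. Index taken as the ratio of the COX IC50 values.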

A549 = experiment: Antiproliferative activity against human A549 cells after 48 hrs by MTT assay; assay type: functional, cell-based; settings: A549, 48 h
In short: (§1)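 Cells kept in DMEM with 10% FBS, penicillin/streptomycin, 37 °C, 5% CO₂. Seeded at 5 × 10⁴ cells/well and allowed to adhere 12 h. Exposed to 0, 0.1, 1, 10 and 100 μM (final) for 48 h. Viability read by MTT reduction at OD 570 nm with 630 nm reference. IC50 reported as mean ± SD of three independent experiments.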

MCF7 = experiment: Antiproliferative activity against human MCF7 cells after 48 hrs by MTT assay; assay type: functional, cell-based; settings: MCF7, 48 h
HEK-293T = experiment: Cytotoxicity against human 293T cells after 48 hrs by MTT assay; assay type: cell-based
HeLa [3] = experiment: Antiproliferative activity against human HeLa cells after 48 hrs by MTT assay; assay type: functional, cell-based
[4] = biological target: Prostaglandin G/H synthase 1 (Homo sapiens, UniProt P23219); experiment: Inhibition of COX1 (unknown origin) using arachidonic acid as substrate pretreated for 10 mins followed by substrate addition and measured after 2 mins by ELISA; assay type: ADME
Sequence of Prostaglandin G/H synthase 1 (P23219 whole entry): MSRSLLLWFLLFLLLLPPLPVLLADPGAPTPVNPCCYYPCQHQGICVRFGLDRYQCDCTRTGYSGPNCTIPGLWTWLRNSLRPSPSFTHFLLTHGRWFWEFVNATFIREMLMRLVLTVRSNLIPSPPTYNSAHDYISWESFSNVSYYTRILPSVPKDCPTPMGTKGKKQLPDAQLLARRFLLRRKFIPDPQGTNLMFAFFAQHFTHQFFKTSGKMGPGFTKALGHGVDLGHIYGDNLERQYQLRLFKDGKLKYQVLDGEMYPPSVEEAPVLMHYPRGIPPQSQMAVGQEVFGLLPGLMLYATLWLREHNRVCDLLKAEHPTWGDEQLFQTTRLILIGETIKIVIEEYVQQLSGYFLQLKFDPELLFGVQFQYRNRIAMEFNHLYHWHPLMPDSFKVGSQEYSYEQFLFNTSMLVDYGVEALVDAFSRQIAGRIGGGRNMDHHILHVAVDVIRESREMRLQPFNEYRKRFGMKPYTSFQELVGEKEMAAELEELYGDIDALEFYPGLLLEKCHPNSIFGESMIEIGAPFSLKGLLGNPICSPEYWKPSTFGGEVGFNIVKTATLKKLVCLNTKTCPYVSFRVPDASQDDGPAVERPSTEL

[5] = biological target: T1, Prostaglandin G/H synthase 2 (Homo sapiens, UniProt P35354); experiment: Inhibition of COX2 (unknown origin) using arachidonic acid as substrate pretreated for 10 mins followed by substrate addition and measured after 2 mins by ELISA
T1 sequence (P35354 whole entry): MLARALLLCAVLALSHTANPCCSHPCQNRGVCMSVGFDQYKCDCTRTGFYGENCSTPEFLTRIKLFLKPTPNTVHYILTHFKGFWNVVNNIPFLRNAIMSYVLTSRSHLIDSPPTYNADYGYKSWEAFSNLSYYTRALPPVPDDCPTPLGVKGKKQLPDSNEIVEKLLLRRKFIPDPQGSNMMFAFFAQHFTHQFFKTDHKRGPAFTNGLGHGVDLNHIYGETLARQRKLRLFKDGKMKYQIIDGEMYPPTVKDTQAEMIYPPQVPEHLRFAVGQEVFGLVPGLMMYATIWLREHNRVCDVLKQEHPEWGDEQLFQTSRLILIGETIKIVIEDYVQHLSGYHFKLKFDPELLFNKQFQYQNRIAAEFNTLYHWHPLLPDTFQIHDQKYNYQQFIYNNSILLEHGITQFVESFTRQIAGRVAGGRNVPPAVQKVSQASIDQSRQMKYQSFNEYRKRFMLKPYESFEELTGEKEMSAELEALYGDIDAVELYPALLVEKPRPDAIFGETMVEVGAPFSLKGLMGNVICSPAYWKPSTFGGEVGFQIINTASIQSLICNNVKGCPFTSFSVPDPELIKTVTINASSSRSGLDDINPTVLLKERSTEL

B16-F10 = experiment: Antiproliferative activity against mouse B16F10 cells after 48 hrs by MTT assay; assay type: functional, cell-based; settings: B16-F10, 48 h; in short: as §1

Structure (SMILES)	Ratio IC50 (Homo sapiens)	IC50 (A549) [µM]	IC50 (MCF7) [µM]	IC50 (HeLa [3]) [µM]	IC50 [4] [µM]	IC50 [5] [µM]	IC50 (B16-F10) [µM]	Activity (HeLa [1]) [%]	Activity (HeLa [2]) [%]	IC50 (HEK-293T) [µM]
N#CC(C#N)=NNc1cccc(Cl)c1 [CARBONYL CYANIDE M-CHLOROPHENYLHYDRAZONE]								59.5	40.5	
Cc1ccc(-n2nc(COC(=O)COc3cc(O)c4c(=O)cc(-c5ccccc5)oc4c3)cc2-c2ccc([N+](=O)[O-])cc2)cc1	32.1	5.88	15.8	18.4	44.8	1.39	2.71			216
O=C(COc1cc(O)c2c(=O)cc(-c3ccccc3)oc2c1)OCc1cc(-c2ccc(Cl)cc2)n(-c2ccccc2)n1	> 35	> 100	47	1.65	> 50	1.41	15.6			227
COc1cccc(-c2cc(COC(=O)COc3cc(O)c4c(=O)cc(-c5ccccc5)oc4c3)nn2-c2ccccc2)c1	21	13.6	5.12	13.6	25.5	1.21	6.92			317

More lines, main results first:

Ratio IC50 (Homo sapiens)	IC50 (A549) [µM]	IC50 (MCF7) [µM]	IC50 (HeLa [3]) [µM]	IC50 [4] [µM]	IC50 [5] [µM]	IC50 (B16-F10) [µM]	Structure (SMILES)	Activity (HeLa [1]) [%]	Activity (HeLa [2]) [%]	IC50 (HEK-293T) [µM]
3.86	3.62	12.1	4.72	33.1	8.58	6.08	O=C(COc1cc(O)c2c(=O)cc(-c3ccccc3)oc2c1)OCc1cc(-c2ccc(Cl)c(Cl)c2)n(-c2ccc(Cl)cc2)n1			268
5.92	5.07	6.21	4.32	29.7	5.02	7.44	Cc1ccc(-n2nc(COC(=O)COc3cc(O)c4c(=O)cc(-c5ccccc5)oc4c3)cc2-c2ccc(C(F)(F)F)cc2)cc1			212
